# According to ChEMBL document CHEMBL1122500, “Potential radiosensitizing agents. 6. 2-Nitroimidazole nucleosides: arabinofuranosyl and hexopyranosyl analogues” (J Med Chem, 1983):
# Experiments:
# [1] = In vitro radiosensitizing activity against Chinese Hamster cells at a conc of 1.0 mM measured as sensitizer enhancement ratio; type: functional, Cricetulus griseus
# Method in brief: (§1)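 V-79 Chinese hamster asynchronous monolayers from exponential cultures, plated in sealed containers and made hypoxic by flushing with 95% N2/5% CO2 for 1 h at 37 °C with compound present; total drug exposure 2 h. Cobalt-60 irradiation at ~230 rad/min, 400–2700 rad. Colonies counted after 6 days at 37 °C. SER = D0 hypoxic control / D0 hypoxic drug-treated; averaged over at least two experiment sets.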
# [2] = Partition coefficient value between phosphate buffer (0.1 M, pH 7.4) and octanol at room temperature; type: physicochemical; conditions: octanol/water
# Method in brief: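 Shake-flask method: compound dissolved in 0.1 M phosphate buffer pH 7.4, stirred 1 h at room temperature with an equal volume of octanol. Aqueous-phase nucleoside concentration measured spectrophotometrically.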
# [3] = In vitro radiosensitizing activity against Chinese Hamster cells at a conc of 0.5 mM measured as sensitizer enhancement ratio; type: functional, Cricetulus griseus; method in brief: as §1
# [4] = In vitro radiosensitizing activity against Chinese Hamster cells at a conc of 1 mM measured as sensitizer enhancement ratio; type: functional, Cricetulus griseus; method in brief: as §1
# [5] = In vitro radiosensitizing activity against Chinese Hamster cells at a conc of 0.1 mM measured as sensitizer enhancement ratio
# [6] = In vitro radiosensitizing activity against Chinese Hamster cells at a conc of 0.05 mM measured as sensitizer enhancement ratio; type: functional, Cricetulus griseus; method in brief: as §1
PC [2],Compound,SER [3],further results
0.22,O=[N+]([O-])c1nccn1[C@H]1C=C[C@H](O)[C@@H](CO)O1,–,SER [1]: 2
0.43,COCC(O)Cn1ccnc1[N+](=O)[O-] (configuration not stated) [MISONIDAZOLE],–,SER [4]: 1.9
0.07,O=[N+]([O-])c1nccn1[C@@H]1O[C@H](CO)[C@@H](O)[C@@H]1O,–,SER [1]: 1.8
0.22,O=[N+]([O-])c1nccn1[C@@H]1C=C[C@H](O)[C@@H](CO)O1,2,–
0.11,O=[N+]([O-])c1nccn1[C@H]1O[C@H](CO)[C@@H](O)[C@@H]1O,–,SER [4]: 1.6
0.24,O=[N+]([O-])c1nccn1[C@H]1C=COC(CO)C1O (some centres not stated),–,SER [1]: 1.7

# Second part, the compound before the results:
Compound,PC [2],SER [3],further results
CC(=O)OCC1OC=CC(n2ccnc2[N+](=O)[O-])C1OC(C)=O (configuration not stated),–,1.8,–
CC(=O)OC[C@H]1O[C@H](n2ccnc2[N+](=O)[O-])C=C[C@@H]1OC(C)=O,–,1.9,–
CC(=O)OC[C@H]1O[C@@H](n2ccnc2[N+](=O)[O-])C=C[C@@H]1OC(C)=O,–,1.6,–
O=C(OC[C@H]1O[C@@H](n2ccnc2[N+](=O)[O-])[C@H](OC(=O)c2ccccc2)[C@@H]1OC(=O)c1ccccc1)c1ccccc1,–,–,SER [5]: 1.1
O=C(OC[C@H]1O[C@H](n2ccnc2[N+](=O)[O-])[C@H](OC(=O)c2ccccc2)[C@@H]1OC(=O)c1ccccc1)c1ccccc1,–,–,SER [6]: 1
